Experimental data reported in ChEMBL document CHEMBL1131474, “Asymmetric synthesis and pharmacology of methylphenidate and its para-substituted derivatives” (J Med Chem, 1998).

Columns and labels:
Type in all cases: functional
Rattus norvegicus [1] = organism: Rattus norvegicus; test: Ability to inhibit the uptake of dopamine [3H]DA in to rat brain synaptosomes
In short: (§1)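 Crude S1 synaptosomes from male Sprague–Dawley rat frontal/temporal cortex and striatum (sucrose–Tris–glucose, pH 7.4; 1000g, 15 min, 4 °C). Five drug levels, triplicate, with [3H]DA 25 nM or [3H]l-NE 50 nM final, in pargyline-containing Tris saline buffer. Preincubation 5 min, then 5 min uptake at 37 °C. Filtered, counted by scintillation, 0 °C uptake subtracted. IC50 read from sigmoidal fit.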

Rattus norvegicus [2] = organism: Rattus norvegicus; test: Ability to inhibit the uptake of norepinephrine [3H]-NE in to rat brain synaptosomes; in short: as §1
[3] = Eudisimic ratio for DA uptake is the ratio of the IC50 values l-isomer and d-isomer
In short: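 Eudismic ratio: IC50 of the l-isomer divided by IC50 of the d-isomer for each enantiomeric pair. IC50s came from rat synaptosomal [3H]DA or [3H]l-NE uptake, with five drug concentrations in triplicate and 5 min at 37 °C.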

| SMILES | IC50 (Rattus norvegicus [1]) [nM] | IC50 (Rattus norvegicus [2]) [nM] | Eudismic ratio [3] |
| --- | --- | --- | --- |
| COC(=O)C(c1ccccc1)C1CCCCN1 (racemic) [METHYLPHENIDATE] | 438 | 171 | – |
| COC(=O)[C@@H](c1ccc(OC)cc1)[C@@H]1CCCCN1 | 3590 | 1300 | – |
| COC(=O)[C@@H](c1ccccc1)[C@@H]1CCCCN1 | 1470 | 876 | – |
| COC(=O)[C@@H](c1ccc(Br)cc1)[C@@H]1CCCCN1 | 408 | 248 | – |
| COC(=O)[C@H](c1ccc(Br)cc1)[C@H]1CCCCN1 | 22.5 | 9.34 | – |
| COC(=O)[C@H](c1ccccc1)[C@H]1CCCCN1 [DEXMETHYLPHENIDATE] | 171 | 128 | – |
| COC(=O)[C@H](c1ccc(OC)cc1)[C@H]1CCCCN1 | 205 | 73 | 17.5 |
